TAAR1 ag: human TAAR1 agonists, primary screen, Fluo-8 calcium fluorescence, CHO RD-HGA16 cells; vehicle wells 0%, saturating PEA agonist 100%; activation, % at 3 µM; hit rate 0.99% among 360,000;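 active means activation above the mean activation of all test compounds in the run plus 3 SD, cut at about 38% in these data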
Target sequence (Q96RJ0 whole entry, looked up): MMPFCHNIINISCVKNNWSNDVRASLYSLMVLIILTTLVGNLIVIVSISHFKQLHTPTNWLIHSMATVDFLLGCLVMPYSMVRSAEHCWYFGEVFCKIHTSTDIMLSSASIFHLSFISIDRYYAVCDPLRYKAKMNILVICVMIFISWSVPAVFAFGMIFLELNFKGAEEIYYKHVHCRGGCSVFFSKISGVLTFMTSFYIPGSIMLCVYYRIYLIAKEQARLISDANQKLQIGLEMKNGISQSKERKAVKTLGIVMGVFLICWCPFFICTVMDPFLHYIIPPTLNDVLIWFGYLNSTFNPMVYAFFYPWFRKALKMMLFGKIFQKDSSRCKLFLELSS
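Assay system – CHO-derived RD-HGA16 cells with stable Gα16 and human TAAR1 · Compound dosing – one-point dosing at 3 µM (nominal) · Incubation – 17-24 h seeding, 75 min 37 °C dye, 30 min RT · Measured by – kinetic Fluo-8 calcium fluorescence · Control set – DMSO vehicle as 0%, PEA at EC100 as 100% · Repeats – single well for each compound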
OX1R antag-1: antagonists of human orexin 1 receptor (OX1R) | Orexin/Hypocretin receptor type 1 (Homo sapiens), O43613 | OX1R-expressing cells, FRET antagonist read-out | inhibition, % at 6.6 µM | hit rate 1.8% among 330,000 | AID 485270, 2010; in the data active means inhibition mostly above about 38%, no sharp cut-off; inactive means mostly below about 40%
CHO parental Ca: ATP-evoked calcium signal inhibitors, parental CHO, primary screen, counter-screen for OX1R antagonist project, cell-based, fluorescence, Fluo-8 calcium dye | parental CHO-K1, ATP-induced calcium, Fluo-8 fluorescence | inhibition, % at 5.6 µM | hit rate 0.63% among 330,000 | AID 463079, 2010;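 active means inhibition above that plate's mean sample inhibition plus 3 SD, cut at about 26% in these data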
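Test system: parental CHO cells; detection: calcium-sensitive Fluo-8 fluorescence; evaluation: percent inhibition of calcium signal; also added: ATP as calcium-mobilizing challenge; repeats: one well per compound; control set: ATP-challenged DMSO wells low, unchallenged DMSO wells high; compound: single nominal dose of 5.6 µM per compound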
OX1R antag-2: OX1R (HCRTR1) antagonists, primary screen, fluorescence, CHO/OX1R cells, Fluo-8 calcium, orexin A; Fluo-8 calcium fluorescence; inhibition, % at 5 µM; hit rate 0.43% among 330,000; AID 434989, 2010;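 active means inhibition above its plate's threshold, mean inhibition of all tested compounds on the plate plus 3 SD, cut at about 37% in these data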
TAAR1 antagonist: human TAAR1 antagonists, primary screen, Fluo-8 calcium fluorescence, CHO RD-HGA16 cells; antagonist; inhibition, % at 3 µM; AID 624466, 2012; Trace amine-associated receptor 1 (Homo sapiens), Q96RJ0; hit rate 1.5% among 360,000;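 active means inhibition above a per-plate cutoff, the mean inhibition of test compounds on that plate plus 3 SD, cut at about 49% in these data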
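Assay system: RD-HGA16 CHO cells with stable hTAAR1 and Gα16 / Reagent: EC80 β-phenethylamine stimulus / Doses: 3 µM, single point / Timing: dye loading 75 min at 37 °C, then 30 min room temperature / Measured by: Fluo-8 intracellular calcium dye fluorescence, real-time kinetic reads / Controls: vehicle wells and EC80 agonist wells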
NTR1 agonist: agonists of human NTR1, primary screen, imaging, U2OS cells, beta-arrestin-GFP, high content. Neurotensin receptor type 1 (Homo sapiens), P30989. NTR1-U2OS beta-arrestin-GFP spot imaging, agonist mode. activation, % at 20 µM. hit rate 0.17% among 330,000. AID 493036, 2011;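 active means activation at or above 40% of the spot to cytoplasm intensity ratio, with at least 20 cells analyzed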
Target sequence (P30989 whole entry, looked up): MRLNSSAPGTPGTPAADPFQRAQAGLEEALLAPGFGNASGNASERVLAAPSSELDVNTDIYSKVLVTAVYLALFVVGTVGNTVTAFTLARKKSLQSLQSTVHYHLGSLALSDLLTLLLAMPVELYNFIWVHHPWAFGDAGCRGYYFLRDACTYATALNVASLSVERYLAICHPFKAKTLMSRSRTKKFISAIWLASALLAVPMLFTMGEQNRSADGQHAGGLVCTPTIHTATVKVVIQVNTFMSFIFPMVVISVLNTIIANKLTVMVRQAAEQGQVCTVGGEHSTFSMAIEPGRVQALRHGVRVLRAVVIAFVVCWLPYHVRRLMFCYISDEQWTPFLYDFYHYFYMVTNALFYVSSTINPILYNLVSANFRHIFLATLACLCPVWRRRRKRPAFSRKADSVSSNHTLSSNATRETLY
TAAR1 ag confirm: human TAAR1 agonists, retest of hits, confirmation, Fluo-8 calcium fluorescence, CHO RD-HGA16 cells. shares compounds with TAAR1 ag. scaled: DMSO 0%, maximal phenethylamine 100%. activation, % at 3 µM. hit rate 82% among 2,400. AID 651783, 2012;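 active means activation above a cutoff set at the run's mean compound activation plus 3 SD, cut at about 39% in these data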
Ga16 ag counter: nonselective calcium mobilization agonists, CHO-Ga16 cells, counter-screen for hTAAR1 agonist project, cell-based, fluorescence, CHO-Ga16 parental line; shares compounds with TAAR1 ag; Fluo-8 calcium fluorescence; normalized to maximal ATP response, DMSO zero; activation, % at 3 µM; hit rate 50% among 2,400;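 active means activation above the run cutoff, the mean activation over all tested wells plus 3 SD, cut at about 12% in these data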
TAAR1 desens: TAAR1 desensitization by agonist hits, confirmation, counter-screen for TAAR1 agonist project, cell-based, fluorescence, tachyphylaxis; AID 651951, 2012; hit rate 46% among 2,400; shares compounds with TAAR1 ag; CHO RD-HGA16 hTAAR1, Fluo-8 calcium, beta-PEA response inhibition; inhibition, % at 3 µM;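 active means inhibition above the run cutoff, the mean inhibition of all test compounds plus 3 SD, cut at about 49% in these data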;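 further: beta-PEA stimulus applied at its EC80; loss of beta-PEA calcium signal after compound pretreatment read as receptor desensitization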
Ga16 nonsel ant: inhibition of ATP-evoked calcium response in CHO-Ga16 cells, counter-screen for TAAR1 agonist project, cell-based, fluorescence | inhibition, % at 3 µM | CHO-Ga16 ATP-induced calcium, Fluo-8 fluorescence | AID 651952, 2012 | shares compounds with TAAR1 ag | hit rate 39% among 2,400;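 active means inhibition above the plate's mean compound inhibition plus 3 SD, computed per plate, cut at about 22% in these data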
Each line names hits and unclear results; the compound was inactive in the other large screens (follow-up assays come after a bar, where shown). The list is not random: actives were taken first. Their share in the collection is about 4%.

O=C(COc1ccc(S(=O)(=O)Nc2ccc(Cl)cc2)cc1)N1CCOCC1	TAAR1 ag 56.6 | TAAR1 ag confirm 55.7 | Ga16 ag counter 31.1 | TAAR1 desens inactive | Ga16 nonsel ant inactive
O=C(O)/C=C/C(=O)NCCc1ccccc1	TAAR1 ag 118, TAAR1 antagonist 80 | TAAR1 ag confirm 105 | Ga16 ag counter inactive | TAAR1 desens 98 | Ga16 nonsel ant inactive
Cc1ccnc(OC(C(=O)O)C(OCCc2ccccc2)(c2ccccc2)c2ccccc2)n1 (stereo unspecified)	none
Cc1cccc(C(CC(=O)NCCc2ccccc2)c2ccccc2)c1O (stereo unspecified)	TAAR1 ag 66.3 | TAAR1 ag confirm 91.6 | Ga16 ag counter inactive | TAAR1 desens 61.1 | Ga16 nonsel ant inactive
CN(C[C@@H](Cc1cccc2ccccc12)N(C[C@H](Cc1ccccc1)N(CCc1ccccc1)N=O)N=O)N=O	TAAR1 ag 51 | TAAR1 ag confirm 76 | Ga16 ag counter inactive | TAAR1 desens inactive | Ga16 nonsel ant inactive
Cc1cc(NC(=O)CSCC(=O)Nc2ccc(Cl)c(C(F)(F)F)c2)no1	none
CN1CCN(S(=O)(=O)c2cccc(C(=O)Nc3ccccc3N3CCCC3)c2)CC1	none
COc1ccc(C2=NS(=O)(=O)N(C)C(C(=O)NCc3ccccc3)=C2)cc1OC	none
Cc1cc(C(=O)CCl)c(C)n1CCc1ccccc1	TAAR1 ag 64.5 | TAAR1 ag confirm 71.4 | Ga16 ag counter inactive | TAAR1 desens 65.7 | Ga16 nonsel ant inactive
CN1CCc2c(c3ccccc3n2C)C1	TAAR1 ag 54.9 | TAAR1 ag confirm 81.2 | Ga16 ag counter inactive | TAAR1 desens inactive | Ga16 nonsel ant inactive
CN(C1CCCCC1)S(=O)(=O)c1ccc(=S)[nH]c1	none
CC1(c2ccc(OC(F)F)cc2)NC(=O)N(CC(=O)Nc2ccc3c(c2)OCO3)C1=O (stereo unspecified)	TAAR1 ag 110.1, CHO parental Ca 40.3, TAAR1 antagonist 51.4 | TAAR1 ag confirm 106.7 | Ga16 ag counter 73.2 | TAAR1 desens 86.9 | Ga16 nonsel ant 62.3
O=Cc1ccc(-n2cccn2)cc1	TAAR1 ag 323, TAAR1 antagonist 65 | TAAR1 ag confirm inactive | Ga16 ag counter inactive | TAAR1 desens inactive | Ga16 nonsel ant inactive
Cc1ccc(C)c(NC(=S)N(C)CCc2ccccn2)c1	TAAR1 ag 44.8 | TAAR1 ag confirm 38.7 | Ga16 ag counter inactive | TAAR1 desens inactive | Ga16 nonsel ant inactive
CN(C)c1ccc(S(=O)(=O)N2CCCCC2)cc1NC(=O)C1=COCCO1	none
CN1C(=O)/C(=C\c2ccc(N(C)C)cc2)OC1=S	TAAR1 ag 100.2, TAAR1 antagonist 62.3 (no result: OX1R antag-1, CHO parental Ca, OX1R antag-2) | TAAR1 ag confirm 87.1 | Ga16 ag counter 115.8 | TAAR1 desens 58.1 | Ga16 nonsel ant 67.9
Cc1ccc(/C=N\Nc2cn[nH]c(=O)c2Cl)cc1	TAAR1 ag 40.8 | TAAR1 ag confirm 62.2 | Ga16 ag counter inactive | TAAR1 desens inactive | Ga16 nonsel ant inactive
CCOc1ccccc1C(=O)N[C@H](C(=O)OCC(=O)Nc1nnc(-c2ccccc2)o1)C(C)C	none (no result: OX1R antag-1, CHO parental Ca, OX1R antag-2, NTR1 agonist)
O=C(NCc1ccccc1)N1CCN(c2ccc(Cl)c(Cl)c2)CC1	TAAR1 ag 95, CHO parental Ca 42, TAAR1 antagonist 101 | TAAR1 ag confirm inactive | Ga16 ag counter inactive | TAAR1 desens inactive | Ga16 nonsel ant 36
O=[N+]([O-])c1cc(C(F)(F)F)ccc1N1CCN(CCO)CC1	none
COc1ccc2cc(CN(CCc3ccccc3)Cc3nnnn3CC3CCCO3)c(=O)[nH]c2c1 (stereo unspecified)	TAAR1 ag 92.3, TAAR1 antagonist 56.9 | TAAR1 ag confirm 77.6 | Ga16 ag counter inactive | TAAR1 desens 75.1 | Ga16 nonsel ant inactive
Cc1cc(C)nc(NS(=O)(=O)c2ccc(NC(=O)C3(c4ccc([N+](=O)[O-])cc4)CCCC3)cc2)n1	TAAR1 ag 63.0 | TAAR1 ag confirm 102.3 | Ga16 ag counter 39.2 | TAAR1 desens 63.6 | Ga16 nonsel ant 35.8
OC(c1cc(-c2cccc(Cl)c2)nc2ccccc12)C1CCCCN1 (stereo unspecified)	none (no result: OX1R antag-1, CHO parental Ca, OX1R antag-2, NTR1 agonist)
FC(F)c1nc2nc(Cl)c(Cl)nc2[nH]1	none (no result: OX1R antag-1, CHO parental Ca, OX1R antag-2, NTR1 agonist)
Cc1cc(Nc2ccccc2)nc(NCc2ccccc2)n1	TAAR1 ag 56 | TAAR1 ag confirm 76 | Ga16 ag counter 36 | TAAR1 desens 53 | Ga16 nonsel ant 37
FC(F)(F)c1ccnc(NCc2ccco2)n1	none
COc1ccc(CCNC(=O)/C=C/C(=O)O)cc1	TAAR1 ag 62 | TAAR1 ag confirm 81 | Ga16 ag counter inactive | TAAR1 desens 50 | Ga16 nonsel ant inactive
Cc1ccc(Cn2ncc3c(N4CCN(Cc5ccc(Cl)cc5)CC4)ncnc32)cc1	none
Cc1cc(-c2csc(N)n2)c(C)n1CCc1ccccc1	TAAR1 ag 78.5 | TAAR1 ag confirm 102.4 | Ga16 ag counter inactive | TAAR1 desens 89.0 | Ga16 nonsel ant inactive
Cc1ccc(C(=O)N(C)Cc2ccc(N3CCOCC3)cc2)cc1S(=O)(=O)NCc1ccccc1	none
Cc1cccc(C)c1Cn1c(C)c(C(=O)NCc2ccc([N+](=O)[O-])cc2)sc1=O	TAAR1 ag 62.0, TAAR1 antagonist 48.9 (no result: OX1R antag-1, CHO parental Ca, OX1R antag-2, NTR1 agonist) | TAAR1 ag confirm 46.6 | Ga16 ag counter 28.7 | TAAR1 desens 52.7 | Ga16 nonsel ant 41.1
COc1ccccc1OCc1nnc(SCC(=O)Nc2nnc(C3CC3)s2)n1C	none
CCC(=O)Oc1ccc(C2NC(=O)c3ccccc3O2)cc1OC (stereo unspecified)	none

Assay outcomes from PubChem.
